Source: PubChem BioAssay (several laboratories)
FLuc stim CS: FLuc activators, initial screening, artefact control for FLuc-dependent activation tests, biochemical, ATPlite luminescence | 200,000 tested, under 10 active | ATPlite luciferase biochemical, 10 min; 0 = ATP-free wells, 1 = DMSO control | Luciferin 4-monooxygenase (Photinus pyralis), P08659 | AID 1027, 2008 | activation factor at 10 µM;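 active = luciferase activation factor, scaled between plate controls, of at least 2 with compound at 10 µM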
Target sequence (P08659 whole entry, looked up): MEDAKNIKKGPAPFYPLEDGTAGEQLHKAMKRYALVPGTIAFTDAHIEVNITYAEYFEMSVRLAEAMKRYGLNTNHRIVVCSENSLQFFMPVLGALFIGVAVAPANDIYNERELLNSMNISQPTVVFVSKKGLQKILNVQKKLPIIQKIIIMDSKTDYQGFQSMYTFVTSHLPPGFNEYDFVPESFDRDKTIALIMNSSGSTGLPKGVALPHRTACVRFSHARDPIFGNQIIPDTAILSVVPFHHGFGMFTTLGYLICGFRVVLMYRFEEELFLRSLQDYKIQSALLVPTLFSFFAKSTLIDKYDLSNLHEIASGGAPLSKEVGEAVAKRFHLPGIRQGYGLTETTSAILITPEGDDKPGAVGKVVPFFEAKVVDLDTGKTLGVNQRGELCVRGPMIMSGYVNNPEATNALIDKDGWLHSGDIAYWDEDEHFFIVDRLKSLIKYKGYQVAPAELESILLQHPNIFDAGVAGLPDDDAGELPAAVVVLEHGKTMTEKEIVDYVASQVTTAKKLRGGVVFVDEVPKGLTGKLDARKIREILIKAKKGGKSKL
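Material: Luciferase/luciferin reagent mix | Doses: Test compounds dosed from 2 mM stocks in 100% DMSO | Timing: 10 min incubation after luciferase reagent addition, room temperature | Measured by: Luminescence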
APP 5'UTR act: activators of APP 5'UTR luciferase reporter, primary screen, SH-SY5Y cells | activation, % at 2 µM | SH-SY5Y APP 5'UTR luciferase reporter, luminescence; zero percent = DMSO vehicle wells | AID 1276, 2008 | 190,000 compounds, 1% hits;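 active = activation above a set limit, based on mean plus 3 SD of controls, cut at about 140% in these data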
Rad51 HR inh: human RAD51 strand exchange inhibitors, primary screen, biochemical, fluorescence | hRad51 DNA strand exchange, fluorescence dequenching | inhibition, % at 10 µM | 200,000 compounds, 0.085% hits;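 active = inhibition above 40% at the single screening dose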
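System: hRad51 filaments on single-stranded DNA; reagent: Fluorescein- and BHQ1-tagged 47-mer duplex; compound dosing: one concentration, 10 µM final; timing: filaments 15 min 37 °C, then compound 30 min; measured by: fluorescein emission 520 nm, excitation 485 nm; benchmarks: per-plate controls and blanks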
NF-kB expr up: activators of NF-kB expression in neurons, primary screen, cell-based, HTS. human neuronal cells, NF-kB reporter expression; active compounds read high. fold change at 12.5 µM. 190,000 compounds, 1.6% hits. AID 1239, 2008; in the data active = fold change above about 3.3
FLuc inhib CS: firefly luciferase enzyme inhibitors, primary screen, artefact control for luciferase-based inhibitor screens, biochemical, luminescence, ATPLite; Luciferin 4-monooxygenase (Photinus pyralis), P08659; 10 min; inhibition, % at 10 µM; 200,000 compounds, 1.5% hits;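 active = inhibition above about 50% when tested at 10 µM, limit read from the data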
STAT1 act: STAT1 signaling activators, primary screen, cell-based, HTS, luciferase reporter. NIH 3T3 STAT1-luciferase reporter, IFN-gamma, luminescence; 100% = IFN-gamma alone, no compound. activation (% of control), % at 5.5 µM. 200,000 compounds, 2.6% hits;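 active = activation above the screen-wide mean activation plus 3 SD, cut at about 130% in these data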
Numbers stand for hits; – = inactive; · = no result shown. A selection: hits, their analogues and other compounds. The true share with any hit is near 3.9%.

SMILES | FLuc stim CS | APP 5'UTR act | Rad51 HR inh | NF-kB expr up | FLuc inhib CS | STAT1 act
CC(NC(=O)Nc1ccc([N+](=O)[O-])cc1)C(c1cccs1)N1CCCC1 (stereo not drawn) | – | – | – | – | – | –
O=C(O)COc1ccc2c3c(c(=O)oc2c1)CCC3 | – | – | – | – | – | –
O=C(CSc1cn(Cc2ccccc2)c2ccccc12)Nc1nccs1 | – | – | – | – | 50 | 146
COc1ccc(NC(=S)N(CCCN2CCCC2)Cc2cccn2Cc2ccc(Cl)cc2)cc1Cl | – | – | · | – | – | –
Cc1cc(N2CCCCC2)n2ncc(-c3ccc(Cl)cc3)c2n1 | – | – | – | – | – | 139
Cc1ccc(-c2csc(/C(C#N)=C(\O)CCl)n2)cc1 | – | – | – | – | – | 139.5
Cc1ccc(-n2c(C)nn(CCOc3ccccc3)c2=O)cc1 | – | – | – | – | – | 133.5
CC(=O)N(C1=C(Cl)C(=O)c2ccccc2C1=O)C1CCCCC1 | · | · | – | · | · | ·
Cc1nn(Cc2ccc(F)cc2)c2sc(C(=O)Nc3ccc(N4CCOCC4)cc3N3CCOCC3)cc12 | – | – | · | – | – | –
O=C(Nc1cccc(-c2nc3ccccc3o2)c1)c1cccnc1 | – | – | – | – | – | –
CC(=O)c1c(C)[nH]c(C(=O)Nc2ccc(C)c(C)c2)c1C | – | · | – | 3.8 | – | 138
CCOc1ccc(/C=C/C(=O)Nc2ccc(OC)cc2[N+](=O)[O-])cc1 | – | – | – | – | – | –
CCOC(=O)c1ccc(Nc2ncnc3nc[nH]c23)cc1 | – | – | – | – | 50.5 | –
CCc1ccc(Nc2nnc(SCC(=O)NCCN3C(=O)CSC3=O)s2)cc1 | – | · | – | – | 84.1 | –
COc1cccc(OC)c1C(=O)Nc1ccc2c(c1)Cc1ccccc1-2 | – | – | · | – | – | –
CCN1C(=O)S/C(=C/c2ccc(Sc3nc4ccccc4[nH]3)o2)C1=O | – | – | – | – | – | –
CCOC(=O)c1cnc(-c2ccccc2)nc1N | – | – | – | 4.95 | – | 145.6
O=C(Nc1sc2c(c1C(=O)O)CCCCC2)c1ccccc1 | – | – | – | – | 72 | –
COc1ccc(C(=O)NNC(=O)c2cc3cc(OC)ccc3oc2=O)cc1 | · | · | – | · | · | ·
O=C(c1cc(-c2cccs2)on1)N1CCN(c2ccccc2)CC1 | – | – | · | – | – | –
Oc1csc(Cc2nc(-c3ccc4ccccc4c3)cs2)n1 | – | – | – | – | – | 128.9
OCc1nc2ccc(Cl)cc2[nH]1 | · | · | – | · | · | ·
O=C(NCCc1ccccc1)Nc1ccc2c(c1)OCO2 | – | – | – | 4.3 | – | 140
CC(=O)c1c(C)[nH]c(C(=O)OCC(=O)NCCc2ccc(F)cc2)c1C | – | – | – | – | – | –
Cc1ccccc1-c1noc(-c2ccc(Cl)cc2)n1 | – | – | – | 3.4 | – | –
SMILES | FLuc stim CS | APP 5'UTR act | Rad51 HR inh | NF-kB expr up | FLuc inhib CS | STAT1 act
Fc1ccc(N=C2NN=C(c3cc(F)ccc3F)CS2)cc1 | – | – | – | – | – | –
O=c1oc2cc(O)ccc2c2c1CCCC2 | – | – | – | – | – | –
c1ccc(-c2n[nH]c(-c3ccccn3)n2)cc1 | – | – | – | – | – | –
Cc1ccc(CNC(=O)C2CCCN(S(=O)(=O)c3c(C)noc3/C=C/N(C)C)C2)cc1 (stereo not drawn) | · | · | – | · | · | ·
O=C(CNS(=O)(=O)c1cccc(Cl)c1)Nc1ccc(-c2nc3ccccc3s2)cc1 | – | – | – | – | – | 145
O=C(Nc1cnc2sccn2c1=O)c1ccccc1Cl | – | – | – | – | – | 139.7
Clc1ccc(SCc2nc3ccccc3[nH]2)cc1 | – | – | – | – | – | –
C/C(=N/OC(=O)C1CC12CCC2)c1ccc(Br)cc1 (stereo not drawn) | – | – | – | – | – | –
CCN1C(=O)/C(=C\C=C2/C=CC=CN2CC)SC1=S | – | – | – | – | – | 133.6
O=[N+]([O-])c1nn(-c2ccc3c(c2)OCCO3)n(O)c1=NCc1ccccc1Cl | – | – | – | – | – | 146.5
Brc1ccc(-c2ccc(/C=N/Nc3nncc(-c4ccccc4)n3)o2)cc1 | – | – | – | – | – | –
COC(=O)c1ccc(OCC(=O)c2ccccc2)cc1 | – | – | – | 4.1 | – | 139
COCC(=O)Nc1cc(Cl)c(OC)cc1OC | – | – | – | – | – | –
CC(NC(=O)CN(C)Cc1cccs1)c1ccccc1 (stereo not drawn) | – | – | · | – | – | –
O=C(O)CN1C(=O)C2C3CC(C2C1=O)C1C(c2ccc(F)cc2)c2sc(=O)[nH]c2SC31 (stereo not drawn) | – | – | – | – | – | –
Cc1ccc(C(=O)Nc2ccc3c(c2)nc2n3CCSC2)cc1 | – | 169 | – | 5.4 | 62 | 148
Cc1ccc(C)n1-c1ccc(NC(=O)c2ccccc2)cc1 | – | – | – | – | – | –
CCc1cccc2c(C=C(C#N)C#N)cn(CC(=O)N3CCCC3)c12 | – | – | – | – | – | –
N#Cc1c(N2C(=O)Nc3ccccc3N2O)sc2c1CCCCCC2 | – | – | · | – | 56 | –
Cc1nc(N)sc1C(=O)N/N=C/c1ccco1 | – | – | – | – | – | –
Cc1ccc2nc(NC(=O)CCCC(=O)O)sc2c1 | – | – | – | – | 66 | –
COc1ccc(NC(=O)/C=C/c2cccc(F)c2)cn1 | – | 135 | – | 3.8 | – | 147
O=C(NCC1COc2ccccc2O1)c1ccc(Cl)cc1 (stereo not drawn) | – | – | – | – | – | 140
COc1ccccc1NC(=O)c1c(N=Cc2cccc([N+](=O)[O-])c2)cnn1C | · | · | – | · | · | ·
O=C(/C=C/Nc1ccccc1)c1ccc(Oc2ncccn2)cc1 | – | – | – | 3.54 | – | 155.6
SMILES | FLuc stim CS | APP 5'UTR act | Rad51 HR inh | NF-kB expr up | FLuc inhib CS | STAT1 act
COc1ccc(-c2noc(-c3cccs3)n2)cc1OC | · | · | – | · | · | ·
Cc1nnc(SCc2nc3ccccc3s2)n1-c1ccccc1 | – | – | – | – | – | –
CCOC(=O)c1oc2cc(C)cc(C)c2c1C | · | · | – | · | · | ·
O=C(O)C1CCCCC1C(=O)NCc1ccc(Cl)c(Cl)c1 (stereo not drawn) | – | – | – | – | – | –
COc1ccc(C(=O)Nc2cccc(OC)c2)cc1 | – | – | – | 5.8 | 67 | –
C/C(=N\NC(=O)COc1ccc(C(C)(C)C)cc1)c1cc2ccccc2o1 | – | – | – | – | 94 | –
N#C/C(=C(/O)c1ccc(-c2cccc([N+](=O)[O-])c2)o1)c1nc2ccccc2s1 | – | – | – | – | 66 | –
Cc1cccc(OCC(=O)O/N=C(\N)c2ccccn2)c1C | – | – | – | – | – | 138
